# According to ChEMBL document CHEMBL1123812, “Pyrroloisoquinoline antidepressants. 2. In-depth exploration of structure-activity relationships” (J Med Chem, 1987):
# Activity calls are given as the source filed them.
# Columns and labels:
# [1] = target: T1, Serotonin 2 (5-HT2) receptor (Rattus norvegicus) (UniProt P30994+P08909+P14842); experiment: Binding affinity towards 5-hydroxytryptamine 2 receptor; assay type: protein assay; conditions: concentration not given here
# Outline: (§1)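 Rat brain crude synaptic membranes in 20 mM NaHEPES pH 7.5. Ligands: α1 cortex […] 0.4 nM, nonspecific with (-)-NE 100 μM, 30 min at 25 °C. […] D2 striatum [3H]spiperone 0.05 nM with (+)-butaclamol 1 μM, 45 min at 37 °C. S1 cortex [3H]5-HT 1 nM plus glutathione and MgCl2, with 5-HT 10 μM, 20 min at 37 °C. […] Samples filtered on GF/B and counted.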
# [2] = target: Serotonin 1 (5-HT1) receptor (Rattus norvegicus) (UniProt P28564+P30940+P19327+P28565); experiment: Binding affinity towards serotonin S1 receptor at 1.0 uM; assay type: protein assay; outline: as §1
# [3] = target: D(2) dopamine receptor (Rattus norvegicus) (UniProt P61169); experiment: Binding affinity towards dopamine receptor D2 at 1.0 uM concentration; outline: as §1
# Chain of D(2) dopamine receptor (Rattus norvegicus) (P61169 whole entry): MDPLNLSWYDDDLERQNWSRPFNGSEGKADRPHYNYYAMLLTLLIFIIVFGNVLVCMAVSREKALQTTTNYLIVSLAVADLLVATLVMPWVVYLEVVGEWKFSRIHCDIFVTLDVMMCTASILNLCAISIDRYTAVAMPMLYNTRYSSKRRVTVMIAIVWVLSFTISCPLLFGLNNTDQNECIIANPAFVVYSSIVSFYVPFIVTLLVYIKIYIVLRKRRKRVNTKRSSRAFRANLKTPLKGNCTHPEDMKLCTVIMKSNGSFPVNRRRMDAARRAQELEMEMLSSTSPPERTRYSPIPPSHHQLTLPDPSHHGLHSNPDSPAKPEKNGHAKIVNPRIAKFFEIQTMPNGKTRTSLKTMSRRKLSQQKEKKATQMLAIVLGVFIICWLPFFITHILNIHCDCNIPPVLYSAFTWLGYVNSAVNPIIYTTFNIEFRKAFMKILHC
# [4] = tested on: Rattus norvegicus; experiment: Ability to inhibit the uptake of tritiated serotonin(5-HT) at 0.1 mg/kg concentration; assay type: functional
# [5] = target: Sodium-dependent serotonin transporter (Rattus norvegicus) (UniProt P31652); experiment: Ability to inhibit the uptake of [3H]- serotonin(5-HT) 0.1 uM concentration at rat brain synaptosomes; assay type: functional, subcellular
# Chain of Sodium-dependent serotonin transporter (Rattus norvegicus) (P31652 whole entry): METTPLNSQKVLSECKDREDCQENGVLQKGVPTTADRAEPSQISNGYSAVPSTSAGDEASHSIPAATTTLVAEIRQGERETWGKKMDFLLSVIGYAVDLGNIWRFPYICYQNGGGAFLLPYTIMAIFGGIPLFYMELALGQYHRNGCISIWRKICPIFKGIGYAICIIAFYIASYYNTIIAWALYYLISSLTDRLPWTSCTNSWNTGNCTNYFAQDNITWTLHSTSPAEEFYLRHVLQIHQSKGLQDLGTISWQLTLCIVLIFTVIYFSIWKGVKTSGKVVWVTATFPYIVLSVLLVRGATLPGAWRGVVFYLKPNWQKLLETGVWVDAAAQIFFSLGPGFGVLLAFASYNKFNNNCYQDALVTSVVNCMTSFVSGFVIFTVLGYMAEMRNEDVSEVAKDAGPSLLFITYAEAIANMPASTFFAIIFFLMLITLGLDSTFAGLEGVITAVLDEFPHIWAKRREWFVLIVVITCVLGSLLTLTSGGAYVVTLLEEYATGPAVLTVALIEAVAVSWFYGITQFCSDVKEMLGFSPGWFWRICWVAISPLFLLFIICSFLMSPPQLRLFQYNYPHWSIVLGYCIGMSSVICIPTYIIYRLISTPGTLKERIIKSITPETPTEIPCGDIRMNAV
# Outline: (§2)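 Male Wistar rat brain synaptosomes (P2 fraction): hypothalamus for NE, striatum for DA, cerebral cortex for 5-HT. Buffer is Tris- or HEPES-buffered salt medium with glucose, ascorbate and nialamide, pH 7.4 at 37 °C. Preincubated 10 min at 37 °C with compound. Uptake started with [3H]NE 100–300 nM, [3H]DA 50–300 nM or [3H]5-HT 100–200 nM, incubated 3 min (DA) or 6–10 min (NE, 5-HT). Blanks held on ice. Filtered, counted by scintillation.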
# [6] = species: Mus musculus; experiment: Gross behavioral effects ascertained in mice; W indicates weak stimulant or depressant activity of little significance.; assay type: functional, organism-based
# Outline: (§3)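 Male Swiss Webster mice, 18–24 g, three per dose, given ip doses of 1, 3, 10, 30, 100 and 300 mg/kg. Observed for gross behavior and held for 4 days. Scored as weak (W), stimulant (S), depressant (D) or convulsant (C).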
# [7] = tested on: Mus musculus; experiment: Ability to antagonise intraperitoneal administration; inactive (<10% antagonism) at 30 mgjkg is represented as I-30.; assay type: functional, organism-based
# Outline: (§4)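 Nonfasted male Swiss Webster mice, 18–24 g, ten per dose level and in saline controls. Test compound given ip 30 min before tetrabenazine 32 mg/kg ip; dose expressed as free base. Motor activity and ptosis scored. Control response ≤90% corrected by Abbott's formula.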
# [8] = species: Rattus norvegicus; experiment: Ability to inhibit the uptake of tritiated dopamine (DA) 1 uM concentration; assay type: functional
# Outline: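 Rat brain synaptosomal [3H]dopamine uptake: striatal P2 fraction, test compound at 1.00 μM. Preincubated at 37 °C, then 50–300 nM [3H]DA for 3 min. Blanks on ice. Filtration and scintillation counting; percent inhibition of control uptake.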
# [9] = tested on: Mus musculus; experiment: (§5) Ability to antagonise intraperitoneal dose; inactive (<10% antagonism) at 30 mgjkg is represented as I-30.; assay type: functional, organism-based; outline: as §4
# [10] = target: Norepinephrine transporter (Rattus norvegicus) (UniProt Q9WTR4); experiment: Ability to inhibit the uptake of [3H]norepinephrine (NE) 0.1 uM concentration at rat brain synaptosomes; assay type: functional, subcellular; outline: as §2
# Chain of Norepinephrine transporter (Rattus norvegicus) (Q9WTR4 as listed by the source): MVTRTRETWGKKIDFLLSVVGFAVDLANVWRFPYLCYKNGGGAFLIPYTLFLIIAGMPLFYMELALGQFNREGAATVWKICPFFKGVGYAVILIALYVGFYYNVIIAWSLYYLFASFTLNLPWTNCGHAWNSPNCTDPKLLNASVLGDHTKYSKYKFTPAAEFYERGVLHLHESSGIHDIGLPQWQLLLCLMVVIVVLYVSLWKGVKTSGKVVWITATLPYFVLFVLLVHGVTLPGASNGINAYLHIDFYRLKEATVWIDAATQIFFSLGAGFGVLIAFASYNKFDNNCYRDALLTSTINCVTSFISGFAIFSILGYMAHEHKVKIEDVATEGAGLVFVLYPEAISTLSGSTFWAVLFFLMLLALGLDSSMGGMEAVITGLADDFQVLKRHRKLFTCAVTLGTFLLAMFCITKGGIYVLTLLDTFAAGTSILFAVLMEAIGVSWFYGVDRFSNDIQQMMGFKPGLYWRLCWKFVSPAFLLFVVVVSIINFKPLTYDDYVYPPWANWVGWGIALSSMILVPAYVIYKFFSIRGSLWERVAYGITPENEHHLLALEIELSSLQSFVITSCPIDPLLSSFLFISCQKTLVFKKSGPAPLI
# [11] = species: Rattus norvegicus; experiment: Ability to inhibit the uptake of tritiated norepinephrine (NE) 0.1 uM concentration; assay type: functional; outline: as §2
# [12] = species: Mus musculus; experiment: Gross behavioral effects ascertained in mice; C indicates overt convulsant; assay type: functional, organism-based; outline: as §3
# [13] = tested on: Mus musculus; experiment: as §5; assay type: functional, organism-based; outline: as §4; remark: listed apart in the source
# [14] = target: Sodium-dependent dopamine transporter (Rattus norvegicus, UniProt P23977); experiment: Inhibition of the uptake of tritiated dopamine (DA) in rat synaptosomes; assay type: subcellular, Brain
# Chain of Sodium-dependent dopamine transporter (P23977 whole entry): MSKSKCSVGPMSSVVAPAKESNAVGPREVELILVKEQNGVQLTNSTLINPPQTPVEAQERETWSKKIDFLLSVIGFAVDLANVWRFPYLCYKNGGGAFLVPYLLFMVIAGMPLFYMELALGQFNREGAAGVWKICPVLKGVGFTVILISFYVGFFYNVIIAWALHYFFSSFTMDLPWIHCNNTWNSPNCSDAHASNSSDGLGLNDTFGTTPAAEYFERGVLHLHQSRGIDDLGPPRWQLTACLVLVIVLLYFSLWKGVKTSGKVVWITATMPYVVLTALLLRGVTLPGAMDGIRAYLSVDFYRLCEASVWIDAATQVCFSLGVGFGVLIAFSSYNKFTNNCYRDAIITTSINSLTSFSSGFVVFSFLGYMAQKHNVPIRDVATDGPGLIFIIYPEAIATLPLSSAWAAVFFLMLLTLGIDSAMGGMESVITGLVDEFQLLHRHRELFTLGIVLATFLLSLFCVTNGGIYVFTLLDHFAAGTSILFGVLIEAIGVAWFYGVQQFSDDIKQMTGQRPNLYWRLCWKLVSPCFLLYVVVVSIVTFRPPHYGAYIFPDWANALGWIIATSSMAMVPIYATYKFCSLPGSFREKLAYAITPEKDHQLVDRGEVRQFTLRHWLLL
# [15] = species: Rattus norvegicus; experiment: Ability to inhibit the uptake of tritiated serotonin (5-HT) at 0.1 uM concentration in rat synaptosomes; assay type: functional; conditions: Brain; outline: as §2
# [16] = tested on: Mus musculus; experiment: Ability to antagonise intraperitoneal dose; inactive (<10% antagonism) at 30 mg/kg is represented as I-30.; assay type: functional, organism-based; parameters: dose 30 mg/kg; outline: as §4
# [17] = target: Sodium-dependent serotonin transporter (Rattus norvegicus) (UniProt P31652); experiment: Inhibition of tritiated serotonin(5-HT) uptake at 0.1 uM concentration; assay type: functional; outline: as §2
# [18] = target: T1, Serotonin 2 (5-HT2) receptor (Rattus norvegicus); experiment: Binding affinity towards 5-hydroxytryptamine 2 receptor at 1.0 uM concentration; assay type: protein assay; outline: as §1
# [19] = tested on: Mus musculus; experiment: Ability to antagonise intraperitoneal 30 mg/kg dose; inactive (<10% antagonism) at 30 mgjkg is represented as I-30.; assay type: functional, organism-based; parameters: dose 30 mg/kg; outline: as §4
# [20] = species: Rattus norvegicus; experiment: Ability to inhibit the uptake of tritiated norepinephrine (NE) at 0.1 uM concentration; assay type: functional; outline: as §2
# [21] = target: Sodium-dependent dopamine transporter (Rattus norvegicus) (UniProt P23977); experiment: Inhibition of tritiated dopamine (DA) uptake at 0.1 uM concentration; assay type: functional; outline: as §2
# Chain of Sodium-dependent dopamine transporter (Rattus norvegicus) (P23977 whole entry): as above
# [22] = target: Adrenergic receptor alpha-1 (Rattus norvegicus) (UniProt P15823+P23944+P43140); experiment: Binding affinity towards alpha-1 adrenergic receptor at 1.0 uM concentration; assay type: protein assay; outline: as §1
# [23] = species: Rattus norvegicus; experiment: Ability to inhibit the uptake of tritiated dopamine (DA); assay type: functional; outline: as §2
# [24] = species: Mus musculus; experiment: Antagonism of tetrabenazine (TBZ)-induced depression measured in mice by motor activity; assay type: functional; conditions: Mus musculus; read-out: ED50; outline: as §4
# T1 sequence (P08909 whole entry, looked up): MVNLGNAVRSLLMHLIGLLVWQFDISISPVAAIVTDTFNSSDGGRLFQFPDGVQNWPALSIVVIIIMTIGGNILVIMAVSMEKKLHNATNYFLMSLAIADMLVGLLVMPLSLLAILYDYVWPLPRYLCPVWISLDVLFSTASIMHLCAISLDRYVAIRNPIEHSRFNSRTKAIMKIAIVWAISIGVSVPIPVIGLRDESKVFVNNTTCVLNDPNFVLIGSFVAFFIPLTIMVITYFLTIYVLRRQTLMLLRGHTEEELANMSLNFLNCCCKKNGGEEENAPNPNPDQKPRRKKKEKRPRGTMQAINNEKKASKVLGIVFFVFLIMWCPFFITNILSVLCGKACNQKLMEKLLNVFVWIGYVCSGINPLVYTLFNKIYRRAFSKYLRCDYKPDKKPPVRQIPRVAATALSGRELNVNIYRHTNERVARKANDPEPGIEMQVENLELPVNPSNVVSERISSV
# T1 sequence (P14842 whole entry, looked up): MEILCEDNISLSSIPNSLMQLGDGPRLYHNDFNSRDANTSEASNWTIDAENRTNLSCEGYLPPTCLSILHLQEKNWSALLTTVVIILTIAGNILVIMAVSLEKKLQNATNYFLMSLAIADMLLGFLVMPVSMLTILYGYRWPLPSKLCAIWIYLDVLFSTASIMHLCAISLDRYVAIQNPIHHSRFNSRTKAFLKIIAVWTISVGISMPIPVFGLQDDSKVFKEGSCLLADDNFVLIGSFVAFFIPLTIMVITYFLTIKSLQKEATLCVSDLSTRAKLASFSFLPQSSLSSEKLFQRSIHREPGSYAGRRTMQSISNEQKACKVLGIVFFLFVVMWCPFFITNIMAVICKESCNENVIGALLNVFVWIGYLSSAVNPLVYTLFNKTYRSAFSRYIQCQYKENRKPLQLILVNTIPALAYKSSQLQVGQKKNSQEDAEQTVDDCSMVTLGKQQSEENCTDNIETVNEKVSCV
# T1 sequence (P30994 whole entry, looked up): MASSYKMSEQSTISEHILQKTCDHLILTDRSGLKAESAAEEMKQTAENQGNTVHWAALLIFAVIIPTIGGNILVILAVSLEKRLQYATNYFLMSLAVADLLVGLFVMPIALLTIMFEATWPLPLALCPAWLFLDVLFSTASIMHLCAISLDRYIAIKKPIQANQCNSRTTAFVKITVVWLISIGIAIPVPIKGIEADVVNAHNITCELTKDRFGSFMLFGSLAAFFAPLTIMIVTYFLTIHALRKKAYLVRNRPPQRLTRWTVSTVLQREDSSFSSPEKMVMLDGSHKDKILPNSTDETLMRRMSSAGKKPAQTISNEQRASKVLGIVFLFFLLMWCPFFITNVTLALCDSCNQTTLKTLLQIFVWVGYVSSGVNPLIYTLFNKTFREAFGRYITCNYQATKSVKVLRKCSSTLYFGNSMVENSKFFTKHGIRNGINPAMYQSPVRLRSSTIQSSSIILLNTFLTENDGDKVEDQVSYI
smiles,measurement,setting,value
FC(F)(F)c1cccc([C@@H]2CN3CCC[C@@H]3c3ccccc32)c1 (stereo in doubt; (-)-37b),inhibition,[1],45%
same,inhibition,[2],58%
same,inhibition,[3],9%
c1ccc([C@@H]2CN3CCC[C@H]3Cc3ccccc32)cc1,inhibition in vivo at 0.1 mg/kg,[4],6%
c1ccc2c(c1)[C@H](C1CCCCC1)CN1CCC[C@@H]21,inhibition,[5],0%
same,behavior,[6],Weak
same,ED50,[7],inactive
same,Inhibition,[8],31%
same,ED50,[9],inactive
same,inhibition,[10],0%
C[C@@]12CCCCN1C[C@@H](c1ccccc1)c1ccccc12,inhibition,[5],4%
same,Ki,[11],0.002 µM
same,ED50,[9],inactive
same,behavior,[12],Overt convulsant
same,ED50,[13],inactive
same,Ki,[14],> 1 µM
c1ccc([C@@H]2CN3CCC[C@H]3c3ccccc32)cc1 [listing 1 of 2 here],inhibition,[15],1%
same,inhibition,[5],-10%
same,behavior,[6],Weak
same,ED50,[16],inactive
same,ED50,[9],inactive
same,behavior,[12],Overt convulsant
same,inhibition,[10],21%
Br.COc1cc([C@@H]2CN3CCC[C@H]3c3ccccc32)cc(OC)c1OC,behavior,[6],Partial stimulant
same,ED50,[16],inactive
same,inhibition,[17],12%
same,inhibition,[18],88%
same,ED50,[19],inactive
same,Inhibition,[20],9%
same,inhibition,[21],0%
same,inhibition,[22],90%
c1ccc([C@@H]2CN3CCC[C@H]3c3ccccc32)cc1 [listing 2 of 2 here],Ki,[23],~0.1 µM
Br.c1ccc([C@H]2CN3CCC[C@H]3Cc3ccccc32)cc1,inhibition in vivo at 0.1 mg/kg,[4],9%
same,ED50,[24],> 3 mg/kg
